# Measured values as given in ChEMBL document CHEMBL3272355, “Structure--activity relationships in cephalosporins prepared from penicillins. 1. 7beta-Acylamino derivatives of 3-benzyl- and 3-(3-pyridylmethyl)ceph-3-em-4-carboxylic acids” (1977).
# What was measured:
# Staphylococcus aureus [1] = test: Antibacterial activity against Staphylococcus aureus Oxford assessed as growth inhibition after 18 hrs by serial dilution method; type: functional
# In short: (§1)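 Agar dilution MIC: serial dilutions in nutrient agar, each spot-inoculated with 0.001 mL of undiluted overnight broth culture. MIC read after 18 h incubation at 37 °C.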
# Staphylococcus aureus [2] = test: Antibacterial activity against beta-lactamase producing benzylpenicillin-resistant Staphylococcus aureus Russell assessed as growth inhibition after 18 hrs by serial dilution method; type: functional
# Escherichia coli = test: Antibacterial activity against Escherichia coli assessed as growth inhibition after 18 hrs by serial dilution method; type: functional; in short: as §1
# Salmonella typhi = test: Antibacterial activity against Salmonella typhi assessed as growth inhibition after 18 hrs by serial dilution method; type: functional, Salmonella enterica subsp. enterica serovar Typhi; details: Salmonella enterica
# Shigella sonnei = test: Antibacterial activity against Shigella sonnei assessed as growth inhibition after 18 hrs by serial dilution method; type: functional; in short: as §1
# Klebsiella aerogenes = test: Antibacterial activity against Klebsiella aerogenes assessed as growth inhibition after 18 hrs by serial dilution method; type: functional; in short: as §1
# Proteus mirabilis = test: Antibacterial activity against Proteus mirabilis assessed as growth inhibition after 18 hrs by serial dilution method; type: functional; in short: as §1
Structure (SMILES),MIC (Staphylococcus aureus [1]) [µg/mL],MIC (Staphylococcus aureus [2]) [µg/mL],MIC (Escherichia coli) [µg/mL],MIC (Salmonella typhi) [µg/mL],MIC (Shigella sonnei) [µg/mL],MIC (Klebsiella aerogenes) [µg/mL],MIC (Proteus mirabilis) [µg/mL]
CC(=O)N[C@@H]1C(=O)N2C(C(=O)O)=C(Cc3ccccc3)CS[C@H]12,0.5,2.5,> 500,500,> 500,> 500,> 500
NC(CC(=O)N[C@@H]1C(=O)N2C(C(=O)O)=C(Cc3cccnc3)CS[C@H]12)C1CC=CCC1 (mixture of isomers),0.5,1.25,125,125,125,125,250
O=C(COc1ccccc1)N[C@@H]1C(=O)N2C(C(=O)O)=C(Cc3ccccc3)CS[C@H]12,0.02,0.12,> 500,> 500,> 500,> 500,500
O=C(Cc1cccs1)N[C@@H]1C(=O)N2C(C(=O)O)=C(Cc3cccnc3)CS[C@H]12,0.05,10,25,5,25,25,25
N[C@@H](C(=O)N[C@@H]1C(=O)N2C(C(=O)O)=C(Cc3ccccc3)CS[C@H]12)c1ccccc1,0.1,2.5,25,25,25,25,50
O=C(O)C1=C(Cc2cccnc2)CS[C@@H]2[C@H](NC(=O)C(C(=O)Oc3ccccc3)c3cccs3)C(=O)N12 (some centres undefined),12.5,,12.5,50,12.5,12.5,12.5
O=C(Cc1ccncc1)N[C@@H]1C(=O)N2C(C(=O)O)=C(Cc3cccnc3)CS[C@H]12,0.12,25,25,10,25,10,10
N[C@@H](C(=O)N[C@@H]1C(=O)N2C(C(=O)O)=C(Cc3cccnc3)CS[C@H]12)C1CC1,5,12.5,500,250,250,250,500
O=C(O)C1=C(Cc2ccccc2)CS[C@@H]2[C@H](NC(=O)C(C(=O)Oc3ccccc3)c3ccccc3)C(=O)N12 (some centres undefined),2.5,25,> 100,> 100,> 100,> 100,50
O=C(Cn1ncnn1)N[C@@H]1C(=O)N2C(C(=O)O)=C(Cc3ccccc3)CS[C@H]12,0.12,1.25,> 500,> 500,125,500,125
CC(=O)OCC1=C(C(=O)O)N2C(=O)[C@@H](NC(=O)Cc3cccs3)[C@H]2SC1 [CEPHALOTHIN],0.12,0.5,5,12.5,5,5,5
O=C(CSc1ccncc1)N[C@@H]1C(=O)N2C(C(=O)O)=C(Cc3cccnc3)CS[C@H]12,< 0.02,1,25,10,25,5,100
O=C(O)C1=C(Cc2cccnc2)CS[C@@H]2[C@H](NC(=O)[C@H](O)c3ccccc3)C(=O)N12,0.25,12.5,2.5,2.5,2.5,2.5,5
O=C(CSc1ccncc1)N[C@@H]1C(=O)N2C(C(=O)O)=C(Cc3ccccc3)CS[C@H]12,0.05,2.5,250,250,250,> 500,250
N[C@@H](C(=O)N[C@@H]1C(=O)N2C(C(=O)O)=C(Cc3cccnc3)CS[C@H]12)c1ccccc1,0.25,2.5,2.5,1.25,2.5,2.5,5
